Measured values pooled from the literature.
Lines come from different studies, so protocols differ.

| SMILES | test | system | setting | endpoint | result |
| --- | --- | --- | --- | --- | --- |
| Oc1cccc(CCc2ccccc2)c1 | HPLC | – | – | chromatographic logP | > 3.14 |
| CCc1cc(C(=O)NC)c2nccc(N3CCc4c(cc(Cn5ccnc5)cc4-c4cn(C)nc4C(F)(F)F)C3=O)c2c1 | – | male CD-1 mouse, plasma | intravenous, 3 mg/kg | half-life | 0.8 h |
| CC[C@H](C)[C@@H]1NC(=O)[C@@](C)(NC(=O)[C@H](CCCNC(=N)N)NC(=O)[C@H](CC(C)C)NC(=O)[C@@H](NC(=O)[C@H](CCC(N)=O)NC(=O)[C@H](CC(C)C)NC(C)=O)[C@@H](C)O)CCCC=CCCC[C@@](C)(C(=O)N[C@@H](CC(C)C)C(=O)N[C@@H](Cc2ccc3ccccc3c2)C(N)=O)NC(=O)[C@H](CCCNC(=N)N)NC(=O)[C@H](CCC(N)=O)NC1=O | – | male BALB/c mouse, plasma | intraperitoneal, 5 mg/kg | half-life | 3.09 h |
| O=c1nc(N2CCN(CC3CCCCC3)CC2)sc2c([N+](=O)[O-])cc(C(F)(F)F)cc12 | – | CD-1 mouse, lung | intravenous, 10 mg/kg, 24 h | concentration | 15 ng/mL |
| CC(C)(C)c1ccc(O)c(CN(Cc2cc(C(C)(C)C)ccc2O)C2CCC(NC(N)=O)CC2)c1 (stereo not drawn) | – | male C57BL/6 mouse, brain | intraperitoneal, 5 mg/kg, single dose | half-life | 7.1 h |
| CC(C)CN(C[C@@H](O)[C@H](Cc1ccccc1)NC(=O)O[C@H]1CO[C@H]2OCC[C@H]21)S(=O)(=O)c1ccc(N)cc1 | – | BALB/c mouse, plasma | intravenous, 25 mg/kg, 6 h | concentration | 119 ng/mL |
| c1cnc2ccc(Nc3nc(NC4CC4)c4nc[nH]c4n3)cc2c1 | – | human, plasma | oral, 800 mg/m², patients | MRT(0-t) | 9.6 h |
| Oc1cccc(/C=C/c2ccccc2)c1 | HPLC | – | – | chromatographic logP | > 3.14 |
| O=c1c(O)c(-c2ccc(O)c(O)c2)oc2cc(O)cc(O)c12 | – | human, plasma | oral, 500 mg, single dose, fasted, healthy volunteers | MRT(0-t) | 6.84 h |
| O=C(O)C1CCN(c2ncc(-c3ccc4c(c3)OCCCO4)s2)CC1 | – | male Swiss mouse, plasma | oral, 30 mg/kg, 12 h, single dose | concentration | 1640 ng/mL |
| CC(C)(Nc1nc(-c2ccccn2)nc2ccccc12)c1ccccn1 | – | female BALB/c mouse, plasma | oral, 50 mg/kg, 24 h | concentration | 79 ng/mL |
| CC1=NN(CNc2ccccn2)C(=O)C1=NNn1c(-c2ccccc2)nc2ccccc2c1=O | – | – | – | logP | 3.87 |
| N#CN1C[C@H](n2nc(-c3ccc(Oc4ccc(Cl)cn4)cc3)c(C(N)=O)c2N)CCC12CC2 | – | human, plasma | oral, 600 mg, fasted | MRT | 31.6 h |
| CC(C)Oc1cccc(-c2cnc(N3CCC(C(N)=O)CC3)s2)c1 | – | male Swiss mouse, plasma | oral, 30 mg/kg, 2 h, single dose | concentration | 206 ng/mL |
| c1ccc(-c2nc(N3CCC(c4ccccn4)C3)c3ccccc3n2)nc1 (stereo not drawn) | – | female BALB/c mouse, plasma | oral, 50 mg/kg, 8 h | concentration | 19.6 ng/mL |
| O=C1NN=C(N=Cc2ccc(O)c(O)c2)C1=NNn1c(-c2ccccc2)nc2ccccc2c1=O | – | – | – | logP | 3.38 |
| O=S(=O)(c1ccc(-c2ccc3nccc(Nc4ccncn4)c3c2)cc1)N1CCOCC1 | – | female BALB/c mouse, plasma | intraperitoneal, 10 mg/kg, 4 h | concentration | 1350 ng/mL |
| CS(=O)(=O)CCC#N | – | human, plasma | oral, 100 mg, single dose, fasted | MRT | 30.5 h |
| COc1cc(O)cc(/C=C/c2ccccc2)c1 | HPLC | – | – | chromatographic logP | > 3.14 |
| CC(C)(O)c1ccccc1-c1ccc2[nH]c(/C=C/c3ccc(C(F)(F)F)cc3)nc2c1 | – | male human, plasma | oral, 2 mg, single dose, fasted, healthy volunteers | MRT | 77.2 h |
| Cn1cnc2c(F)c(Nc3ccc(Br)cc3Cl)c(C(=O)NOCCO)cc21 | – | nude mouse, liver | oral, 10 mg/kg, single dose, tumour-bearing | half-life | 2.7 h |
